Bioassay records: PubChem BioAssay, several laboratories
The list is not random: actives were taken first. Their share in the collection is about 2.4%.
APOBEC3A inh: inhibitors of human APOBEC3A DNA deaminase | inhibition, % at 20 µM | 0.41% of 330,000 active | recombinant A3A, FAM/TAMRA ssDNA deamination fluorescence | P31941;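 active means at least 40% inhibition at 20 µM here, with at most 30% in a related deaminase screen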;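 further: plate controls were A3A with DMSO for no effect and wells lacking A3A enzyme for full effect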
Target sequence (P31941 whole entry, looked up): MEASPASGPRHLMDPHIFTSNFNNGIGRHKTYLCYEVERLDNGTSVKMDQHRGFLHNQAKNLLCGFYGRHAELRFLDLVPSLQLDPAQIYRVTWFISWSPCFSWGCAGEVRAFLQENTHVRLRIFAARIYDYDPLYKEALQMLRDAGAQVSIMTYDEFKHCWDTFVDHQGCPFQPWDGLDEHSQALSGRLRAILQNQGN
APOBEC3G inh: blocks human APOBEC3G single-stranded DNA deamination | recombinant A3G, ssDNA deamination FAM/TAMRA fluorescence | inhibition, % at 20 µM | 0.28% of 330,000 active | AID 493012;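 active means inhibition of at least 40% at 20 µM, with no more than 30% in the related APOBEC3A deaminase screen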;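 further: plate controls were DMSO wells with A3G for no effect and wells lacking A3G enzyme for full effect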
Target sequence (Q9HC16 whole entry, looked up): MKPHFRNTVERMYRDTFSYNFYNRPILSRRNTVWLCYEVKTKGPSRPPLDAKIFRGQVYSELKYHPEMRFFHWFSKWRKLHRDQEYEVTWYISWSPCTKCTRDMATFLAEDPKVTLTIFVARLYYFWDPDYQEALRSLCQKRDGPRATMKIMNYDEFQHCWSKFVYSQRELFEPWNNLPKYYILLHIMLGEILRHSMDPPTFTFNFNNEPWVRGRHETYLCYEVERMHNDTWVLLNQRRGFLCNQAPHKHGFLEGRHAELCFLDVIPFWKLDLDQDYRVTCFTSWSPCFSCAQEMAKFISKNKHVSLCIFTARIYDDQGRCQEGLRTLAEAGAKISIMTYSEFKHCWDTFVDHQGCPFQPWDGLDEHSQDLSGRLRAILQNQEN
PfG6PD inh: PfG6PD (Plasmodium falciparum) enzyme inhibition. PfGluPho enzyme, NADPH resazurin-diaphorase fluorescence. 0.78% of 350,000 active. inhibition, % at 20 µM;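 active means inhibition reaching at least a set limit at 20 µM in the primary screen, cut at about 59% in these data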;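 further: 0% = DMSO wells with substrate and 100% = DMSO wells lacking glucose-6-phosphate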
PfM18AAP inh: PfM18AAP enzyme inhibition. recombinant PfM18AAP, H-Glu-NHMec fluorogenic cleavage. inhibition, % at 7.35 µM. 1.2% of 290,000 active;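 active means inhibition above the campaign mean inhibition over all tested compounds plus 3 SD, cut at about 28% in these data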;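 further: 0% = plate median of test compound wells and 100% = 2 mM ZnCl2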
HKDC1 inhibitor: HKDC1 (human) hexokinase inhibition | recombinant HKDC1, G6PDH/diaphorase resazurin coupled fluorescence | 0.16% of 340,000 active | Q2TB90 | inhibition, % at 20 µM;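 active means inhibition above about 35% when tested at 20 µM, limit read from the data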;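 further: plate controls were DMSO wells with enzyme for no effect and DMSO wells lacking enzyme for full effect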
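Incubation: 90 min at room temperature in dark / Material: recombinant HKDC1 (HK5) hexokinase enzyme, produced in-house / Quantity: enzyme 5 µg/mL final / Compound: one dose of 20 µM, 1% DMSO / Reagent: glucose and ATP substrates / Buffer or medium: Tris pH 8.0 buffer with MgCl2, Tween-20, BSA, BME / Technique: resorufin fluorescence at 613 nm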
UBC9 SUMO inh: SUMOylation inhibition; P63279; HTRF SUMOylation assay, SAE1/SAE2 + UBC9, in vitro; inhibition, % at 35 µM; 0.36% of 290,000 active; AID 2006; in the data active means inhibition above about 50%, passing the limit was not always enough
A3A conf: confirmation of human APOBEC3A DNA deaminase inhibitors; shares compounds with APOBEC3A inh; recombinant A3A, ssDNA deaminase UDG fluorescence assay; inhibition, % at 20 µM; 63% of 1,400 active;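 active means inhibition reaching a set limit, 80% of the first screen's cutoff, at 20 µM in any replicate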;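 further: plate controls were DMSO wells with A3A for no effect and wells lacking A3A enzyme for full effect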
UDG A3A counter: inhibits UDG, flagging false APOBEC3A inhibitors; shares compounds with APOBEC3A inh; UDG counterscreen, FAM/TAMRA uracil oligo fluorescence; inhibition, % at 20 µM; 1,000 tested, under 10 active; call rule not given here
* hit, by the source's call.

What do the screens show for `ClC1=CCC2CN(CCN3CCCCC3)CC2C1` (stereo not drawn)?
APOBEC3A inh: 1; APOBEC3G inh: -2; PfG6PD inh: 16; HKDC1 inhibitor: -5; UBC9 SUMO inh: -7

How did C=C1C(O)(c2ccccc2)C2CC[N+]1(C)CC2 (stereo not drawn) do in these assays?
APOBEC3A inh: 76*; APOBEC3G inh: 22; PfG6PD inh: 8; PfM18AAP inh: -8; HKDC1 inhibitor: -13; UBC9 SUMO inh: 21; A3A conf: 74*; UDG A3A counter: 5

What do the screens show for `CCN(CC)P(=O)(NC(=O)c1cccn1C)N(CC)CC`?
APOBEC3A inh: -1; APOBEC3G inh: -3; PfG6PD inh: -5; PfM18AAP inh: -8; HKDC1 inhibitor: -6; UBC9 SUMO inh: 6

How did CCCC[N+]12CCC(CC1)C(=C(c1ccccc1)c1ccccc1)C2 do in these assays?
APOBEC3A inh: 97*; APOBEC3G inh: 12; PfG6PD inh: 9; PfM18AAP inh: -2; HKDC1 inhibitor: -6; UBC9 SUMO inh: 4; A3A conf: 71*; UDG A3A counter: 0

What do the screens show for `O=C1NC(=O)N(Cc2ccccc2)C(=O)/C1=C/C=C/c1ccco1`?
APOBEC3A inh: 74; APOBEC3G inh: 61; PfG6PD inh: 44; PfM18AAP inh: 21; HKDC1 inhibitor: 12; UBC9 SUMO inh: 48

How did O=C1NC(=O)N(c2ccc3c(c2)OCO3)C(=O)/C1=C/c1ccc(N2CCCCC2)o1 do in these assays?
APOBEC3A inh: 7; APOBEC3G inh: 6; PfG6PD inh: 0; PfM18AAP inh: 5; HKDC1 inhibitor: -4; UBC9 SUMO inh: 10

How did COc1ccc(N=C2SCCCN2C)cc1 do in these assays?
APOBEC3A inh: 48*; APOBEC3G inh: 24; PfG6PD inh: -9; PfM18AAP inh: -11; HKDC1 inhibitor: -5; UBC9 SUMO inh: 7; A3A conf: 72*; UDG A3A counter: 1

How did Cc1sc2ncnc(N3CCC(C(=O)Nc4ccc(C#N)c(Cl)c4)CC3)c2c1C do in these assays?
APOBEC3A inh: 53*; APOBEC3G inh: 7; PfG6PD inh: 11; HKDC1 inhibitor: -9; A3A conf: 10

Results for COc1cc(C(=O)N2C[C@H]3C[C@@H](C2)c2cccc(=O)n2C3)cc(OC)c1OC ?
APOBEC3A inh: 2; APOBEC3G inh: -3; PfG6PD inh: -4; PfM18AAP inh: -2; HKDC1 inhibitor: -2; UBC9 SUMO inh: 5

How did Cn1cc(C(=O)NP(=O)(N2CCOCC2)N2CCOCC2)c2ccccc21 do in these assays?
APOBEC3A inh: -3; APOBEC3G inh: -4; PfG6PD inh: 7; PfM18AAP inh: -9; HKDC1 inhibitor: -9; UBC9 SUMO inh: 11

How did Cc1cc(/C=C2\C(=O)NC(=O)N(c3cccc(F)c3)C2=O)c(C)n1-c1cc(C(=O)O)cc(C(=O)O)c1 do in these assays?
APOBEC3A inh: 70*; APOBEC3G inh: 29; PfG6PD inh: 0; PfM18AAP inh: 19; HKDC1 inhibitor: 8; UBC9 SUMO inh: 23; A3A conf: 53*; UDG A3A counter: 7

What do the screens show for `CC(C)CCn1c(=O)c(C(=O)Nc2ccccc2S(N)(=O)=O)c(O)c2ccccc21`?
APOBEC3A inh: -4; APOBEC3G inh: -7; PfG6PD inh: 11; PfM18AAP inh: 10; HKDC1 inhibitor: 0; UBC9 SUMO inh: 7

How did COc1ccccc1N1CCN(Cc2c(F)cccc2F)CC1 do in these assays?
APOBEC3A inh: 2; APOBEC3G inh: -5; PfG6PD inh: -2; PfM18AAP inh: 0; HKDC1 inhibitor: -12; UBC9 SUMO inh: 8

What do the screens show for `C[N+]1(C)[C@@H]2CC[C@H]1CC(OC(=O)C(c1ccccc1)c1ccccc1)C2` (stereo partly drawn)?
APOBEC3A inh: 46*; APOBEC3G inh: 21; PfG6PD inh: -2; PfM18AAP inh: -1; HKDC1 inhibitor: 0; UBC9 SUMO inh: -10; A3A conf: 61*

Results for C[N+](C)(C)c1ccccc1 ?
APOBEC3A inh: 70*; APOBEC3G inh: 14; PfG6PD inh: 14; PfM18AAP inh: -3; HKDC1 inhibitor: -5; UBC9 SUMO inh: 8; A3A conf: 78*; UDG A3A counter: -2

What do the screens show for `CCN(CC)c1ccc(/C=C2/C(=O)NC(=O)N(Cc3ccco3)C2=O)cc1`?
APOBEC3A inh: 65; APOBEC3G inh: 36; PfG6PD inh: 20; PfM18AAP inh: 14; HKDC1 inhibitor: 2; UBC9 SUMO inh: 12

What do the screens show for `Cc1cc(/C=C2\C(=O)NC(=O)N(c3ccc(Cl)cc3)C2=O)c(C)n1-c1cccc(C(=O)O)c1`?
APOBEC3A inh: 24; APOBEC3G inh: 10; PfG6PD inh: -11; PfM18AAP inh: 12; HKDC1 inhibitor: 16; UBC9 SUMO inh: 27

What do the screens show for `Cc1noc(C)c1CSCC(=O)Nc1ccc(C#N)c(Cl)c1`?
APOBEC3A inh: 0; APOBEC3G inh: -6; PfG6PD inh: -12; HKDC1 inhibitor: 4

Results for COC(=O)C1=C(c2ccccc2)C[C@@H]2CC[C@H]1N2C(=O)NCCO ?
APOBEC3A inh: -3; APOBEC3G inh: -2; PfG6PD inh: -1; HKDC1 inhibitor: -3

What do the screens show for `COc1ccc2c(c1OC)C(=O)O[C@H]2[C@@H]1c2cc3c(cc2CCN1C)OCO3`?
APOBEC3A inh: 1; APOBEC3G inh: -3; PfG6PD inh: -9; HKDC1 inhibitor: -7

What do the screens show for `O=[N+]([O-])c1cc(S(=O)(=O)c2ccc(O)c([N+](=O)[O-])c2)ccc1O`?
APOBEC3A inh: 70*; APOBEC3G inh: 14; PfG6PD inh: -8; PfM18AAP inh: -6; HKDC1 inhibitor: 10; UBC9 SUMO inh: 15; A3A conf: 84*; UDG A3A counter: 1

How did Cc1ccc(/C=C2\C(=O)NC(=S)N(c3ccc(F)cc3)C2=O)s1 do in these assays?
APOBEC3A inh: 6; APOBEC3G inh: 12; PfG6PD inh: 33; PfM18AAP inh: 0; HKDC1 inhibitor: 13; UBC9 SUMO inh: 2

Results for C/C(=N\NC(=S)Nc1ccccc1)c1c(O)n(C)c(=O)n(C)c1=O ?
APOBEC3A inh: -3; APOBEC3G inh: 6; PfG6PD inh: 15; PfM18AAP inh: 17; HKDC1 inhibitor: -4; UBC9 SUMO inh: 12

What do the screens show for `CC(C)[N+](C)(CCC(C(N)=O)(c1ccccc1)c1ccccc1)C(C)C`?
APOBEC3A inh: 68*; APOBEC3G inh: 15; PfG6PD inh: 30; PfM18AAP inh: 3; HKDC1 inhibitor: -1; UBC9 SUMO inh: 5; A3A conf: 83*; UDG A3A counter: 3
